Results gathered from unrelated publications.
Compare with care: the assays were run in different laboratories.
Target: cAMP-dependent protein kinase catalytic subunit PRKX (PRKX, Homo sapiens, UniProt P51817)
Sequence (P51817 1-358, as in one of the studies): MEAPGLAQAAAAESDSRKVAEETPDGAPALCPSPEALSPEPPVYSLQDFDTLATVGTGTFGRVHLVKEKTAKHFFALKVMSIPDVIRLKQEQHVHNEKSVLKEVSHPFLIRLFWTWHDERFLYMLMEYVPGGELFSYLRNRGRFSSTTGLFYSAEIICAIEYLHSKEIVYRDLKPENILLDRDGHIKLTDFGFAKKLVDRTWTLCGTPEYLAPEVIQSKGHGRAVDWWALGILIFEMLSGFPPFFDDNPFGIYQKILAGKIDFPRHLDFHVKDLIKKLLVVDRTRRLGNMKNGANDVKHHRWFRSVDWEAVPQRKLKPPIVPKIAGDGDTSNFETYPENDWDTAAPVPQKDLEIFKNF

Structure (SMILES)	observed	mode	method	tested at	quantity	result
C[C@@H](c1cccc(C#N)c1)n1cc(Cl)cc(C(N)=O)c1=N	cell-free assay		competition with immobilised ligand	1 µM	remaining binding	100%
CCCS(=O)(=O)Nc1ccc(F)c(C(=O)c2c[nH]c3ncc(-c4ccc(Cl)cc4)cc23)c1F	enzyme activity	inhibitor		1 µM	inhibition	< 10%
CO[C@@H](C)c1c(Nc2ccc([C@H](N(C)C(=O)C3CCS(=O)(=O)CC3)C(F)(F)F)cc2)cnc2cc(Cl)nn12	cell-free assay		competition with immobilised ligand	1 µM	remaining binding	88%
Cc1ccc(C(=O)Nc2ccc(CN3CCN(C)CC3)c(C(F)(F)F)c2)cc1C#Cc1cnc2cccnn12	enzyme activity			23.5 nM	remaining activity	77%
CN(C(=O)c1ccccc1)c1cc(N(C)c2ccc3c(c2)CCc2ccc(C(=O)NCCN4CCOCC4)cc2C3=O)ccc1F	cell-free assay		competition with immobilised ligand	1 µM	remaining binding	93%
CCOc1cc(-c2nncn2C)ccc1Nc1ncc2cc(C)nc(NCC(C)(C)C)c2n1	enzyme activity	inhibitor	FRET	1 µM	inhibition	< 15%
CC(C)(C)c1nc2c(s1)c1nc(N)ncc1c1ccc(NS(=O)(=O)c3c(F)cccc3F)c(F)c12	enzyme activity	inhibitor	radiometric	1 µM	remaining activity	82%
CCCOc1ccc(OC)c(F)c1C(=O)c1ccc(C(=O)N[C@@H]2CNC[C@H]2NC(=O)c2ccc3[nH]ncc3c2)cc1	enzyme activity	inhibitor		50 nM	remaining activity	16%
O=C1NC(c2ccccn2)Sc2ccccc21 (centres unmarked)	cell-free assay		competition with immobilised ligand	1 µM	remaining binding	100%
CN1CC(Oc2cnc(C#N)cc2-c2ccn3nc(NC(=O)C4CC4)cc3c2)C1	enzyme activity	inhibitor		1 µM	inhibition	5%
CNC(=O)c1cc(Oc2ccc(NC(=O)Nc3ccc(Cl)c(C(F)(F)F)c3)cc2)ccn1	enzyme activity	inhibitor		0.3 µM	inhibition	8%
NS(=O)(=O)c1cc(NC(=O)C2(c3ccccc3Cl)CC2)ccc1Oc1cccc(Cl)c1	cell-free assay		competition with immobilised ligand	1 µM	remaining binding	77%
Cc1ccc(Nc2nccc(N(C)c3ccc4c(C)n(C)nc4c3)n2)cc1S(N)(=O)=O	enzyme activity	inhibitor		10 µM	inhibition	88%
O=C(Nc1cnn(-c2csc(C(=O)NC3COC3)c2)c1)Nc1c(F)cccc1Cl	enzyme activity	inhibitor		5 µM	remaining activity	91.5%
CN(C)c1nccc(-c2cnc3ncccn23)n1	binding			1 µM	remaining binding	94%
CC/C(=N\NC(=O)C(C)Nc1ccccc1)c1ccc(O)c(C)c1O (centres unmarked)	enzyme activity	inhibitor		0.1 µM	inhibition	45.2%
O=c1cc(-c2cccc3c2Sc2ccccc2S3)oc(N2CCOCC2)c1	enzyme activity	inhibitor		0.5 µM	remaining activity	113%
N#Cc1ccc(Nc2ccc3[nH]c(=O)[nH]c3c2)c(Cl)c1	cell-free assay		competition with immobilised ligand	1 µM	remaining binding	100%
COc1cc2ncnc(Nc3ccc(Oc4ccccc4)c(C)c3C)c2cc1OC	enzyme activity	inhibitor		1 µM	inhibition	-12%
CS(=O)(=O)N1CCCC(NC(=O)[C@H](CCC2CCCCC2)NC(=O)c2ccc(CNc3ncnc4c3nnn4-c3ccccc3)cc2)C1 (some centres unmarked)	cell-free assay		competition with immobilised ligand	0.1 µM	remaining binding	100%
Cn1cnc(Br)c1C1=CN(c2ncnc3[nH]cnc23)CCS1	enzyme activity	inhibitor	radiometric	2 µM	inhibition	92.8%
CCN(CC)CCNC(=O)c1c(C)[nH]c(/C=C2\C(=O)Nc3ccc(F)cc32)c1C	enzyme activity	inhibitor		10 µM	inhibition	15%
Cc1ccc(NC(=O)c2ccc(CN3CCN(C)CC3)cc2)cc1Nc1nc(-c2cccnc2)cs1	cell-free assay			0.5 µM	remaining signal	99.5%
CC(C)(O)[C@H]1CC[C@H](Nc2ccc3ncc(-c4cccc(C(F)(F)F)c4)n3n2)CC1	enzyme activity	inhibitor		1 µM	remaining activity	103%
Cc1cc(NC(=O)c2cccc(S(F)(F)(F)(F)F)c2)cc(-n2ccn3nc(-c4cccnc4)cc23)c1	cell-free assay		competition with immobilised ligand	1 µM	remaining binding	100%
O=C1Nc2ccc(Cl)cc2C1=Cc1cc(Cl)c(O)c(Cl)c1	cell-free assay			0.5 µM	remaining signal	92.1%
